IC50 data for 21 compounds are collected here from ChEMBL document CHEMBL1152697, “Design, synthesis and SAR studies of 4-allyoxyaniline amides as potent 15-lipoxygensae inhibitors” (Bioorg Med Chem, 2009).

Each structure is given as a SMILES string.

The nature of this assay: Inhibition of soybean 15-lipoxygenase. More on the design: species or system Glycine max. The essentials: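 Soybean 15-lipoxygenase (final 167 U/mL) in 0.1 M borate buffer pH 9, linoleic acid substrate (final 134 μM), 20 ± 1 °C. Compounds added in DMSO (final 1%), DMSO-only controls, inhibitor plus substrate as blank. Absorbance at 234 nm read for 60 s after enzyme addition. Enzyme kept on ice. At least six control tubes and triplicate tubes per inhibitor. IC50 by linear interpolation around 50% activity, mean ± SD.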
The term IC50 denotes the concentration that inhibits the measured activity by half. Turning to `C=CCOc1ccc(NC(=O)c2ccc(C)cc2)cc1`, 10.1 µM corresponded to half-maximal inhibition (IC50). In turn, `C=CCOc1ccc(NC(=O)c2cccc(C)c2)cc1` returned an IC50 of 6.7 µM. Compound `C=CCc1ccc(OC)cc1` [ESTRAGOLE] registered an IC50 of 64.1 µM. Under `C=CCOc1ccc(OC(=O)c2ccccc2)cc1` stands 6.2 µM. Under `C=CCOc1ccc(NC(=O)c2ccccc2)cc1` stands 3.3 µM; under `C=CCOc1ccc(NC(=O)C2CCCCC2)cc1`, 6.4 µM. As to `C=CCOc1ccc(NC(=O)c2cccc(F)c2)cc1`, the IC50 was found to be 5.6 µM. The compound `C=CCc1ccc(O)c(OC)c1` [EUGENOL] showed an IC50 of 38.2 µM. Under `C=CCc1ccc(OC)c(OC)c1` [METHYLEUGENOL] stands 96.1 µM; under `C=CCOc1ccc(NC(=O)C23CC4CC(CC(C4)C2)C3)cc1`, 0.67 µM. Turning to `C=CCOc1ccc(NC(=O)C2CCCC2)cc1`, the IC50 turned out to be 4.1 µM. `C=CCOc1ccc(NC(=O)C(C)C)cc1` displayed an IC50 of 12.9 µM. Under `C=CCOc1ccc(NC(=O)C2CCC2)cc1` stands 2.2 µM. Under `C=CCc1ccc(OC(=O)c2ccccc2)cc1` stands 6.7 µM; under `C=CCOc1ccc(NC(=O)c2ccc(F)cc2)cc1`, 3.8 µM; under `C=CCOc1ccc(NC(=O)c2ccc(OC)cc2)cc1`, 13.8 µM. Under `C=CCOc1ccc(NC(=O)c2ccc(Cl)cc2)cc1` stands 8.8 µM; under `C=CCOc1ccc(NC(=O)c2cccc(OC)c2)cc1`, 17 µM. `C=CCOc1ccc(NC(=O)C2CC2)cc1`: the IC50 stood at 6.1 µM. Under `C=CCOc1ccc(NC(=O)c2cccc(Cl)c2)cc1` stands 8.1 µM; under `C=CCc1ccc(OC(=O)c2ccccc2)c(OC)c1` [EUGENYL BENZOAT], 7 µM.
